This is a sample that favours compounds with a hit; in the whole collection about 3.7% have one here.
KCNQ1 inh – inhibitors of human KCNQ1 channel, primary screen, cell-based, thallium flux, high-throughput; 310,000 compounds, 1.3% hits; B-score at 10 µM; AID 2642, 2010; Potassium voltage-gated channel subfamily KQT member 1 (Homo sapiens), P51787; CHO-K1 KCNQ1, FluxOR thallium flux fluorescence; stronger effect = higher value;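 active = compounds whose thallium flux B-score, printed positive for inhibition, exceeds three library SD while starting fluorescence stays within three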;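 note: channel opened by potassium depolarization with thallium stimulus after 20 min compound exposure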
hERG rescue – hERG rescue from dofetilide block, primary screen, cell-based, CHO-hERG, FluxOR thallium flux, dofetilide IC70; Voltage-gated inwardly rectifying potassium channel KCNH2 (Homo sapiens), Q12809; dofetilide IC70 present; activation (rescue from dofetilide block), less the hit threshold, % at 10 µM; 310,000 compounds, 0.51% hits; AID 1511, 2009;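 active = activation above the mean of controls blocked by dofetilide plus 5 SD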;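 note: thallium influx through hERG after potassium depolarization seen as dye fluorescence rise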
KCNK3 block – human KCNK3 channel inhibitors, primary screen, CHO cells, FluxOR thallium flux, B-score | 340,000 compounds, 0.84% hits | FluxOR fluorescence; stronger effect = lower value | B-score at 10 µM | Potassium channel subfamily K member 3 (Homo sapiens), O14649;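 active = B-score under library mean minus 4 SD, starting fluorescence ratio at most library mean plus 5 SD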;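 note: more negative B-score means stronger inhibition of thallium flux through KCNK3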
KCNK9 inh – KCNK9 potassium channel inhibitors, primary screen, HEK293 cells, thallium flux. Potassium channel subfamily K member 9 (Homo sapiens), Q9NPC2. FluxOR thallium flux fluorescence; stronger effect = lower value. B-score at 10 µM. 310,000 compounds, 1.2% hits. AID 488922, 2010;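 active = ratio B-score over 3 SD below the library mean, with starting fluorescence within 5 SD of its mean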;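 note: negative B-score means less thallium flux so channel inhibition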
Kir21 inh – inhibitors of mouse Kir2.1 inward-rectifier potassium channel; Inward rectifier potassium channel 2 (Mus musculus), P35561; HEK293-Kir2.1, FluxOR thallium flux fluorescence; stronger effect = lower value; B-score at 10 µM; 310,000 compounds, 0.85% hits; AID 1672, 2009;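 active = fluorescence ratio B-score at or below minus 3 SD of library scores, with starting-brightness B-score within 2 SD, cut at about -4.2 in these data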;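 note: channel flux triggered by added potassium and thallium sulfate stimulus; B-score of peak minus minimum fluorescence over baseline after thallium stimulus; more negative B-score means stronger Kir2.1 block with less thallium influx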
Target sequence (P35561 whole entry, looked up): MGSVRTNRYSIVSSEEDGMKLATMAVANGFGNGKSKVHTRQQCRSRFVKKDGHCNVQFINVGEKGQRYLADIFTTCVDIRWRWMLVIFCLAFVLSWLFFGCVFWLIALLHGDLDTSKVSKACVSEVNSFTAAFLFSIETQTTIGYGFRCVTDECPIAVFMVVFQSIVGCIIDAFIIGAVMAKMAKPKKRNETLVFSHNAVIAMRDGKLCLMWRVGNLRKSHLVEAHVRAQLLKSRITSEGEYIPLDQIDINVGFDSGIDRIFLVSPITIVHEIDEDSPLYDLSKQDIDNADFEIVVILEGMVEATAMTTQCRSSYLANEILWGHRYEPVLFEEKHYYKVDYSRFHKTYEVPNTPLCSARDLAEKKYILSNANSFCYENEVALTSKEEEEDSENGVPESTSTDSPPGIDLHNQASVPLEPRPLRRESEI
KCNQ1 pot – potentiators or activators of KCNQ1 channel, primary screen, cell-based, thallium flux, high-throughput; AID 2648, 2010; 310,000 compounds, 0.35% hits; B-score at 10 µM; Potassium voltage-gated channel subfamily KQT member 1 (Homo sapiens), P51787; CHO-K1 KCNQ1, thallium flux FluxOR fluorescence; stronger effect = higher value;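 active = fluorescence ratio B-score, a plate-corrected score, at least three library SD, with initial intensity B-score within 5 SD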
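Assay system: CHO-K1 cells stably expressing KCNQ1; Medium: assay buffer with matched DMSO; Also added: K+/Tl+ depolarizing stimulus; Dosing: single dose; Timing: dye 90 min, compound 20 min, room temperature; Measured by: kinetic FluxOR thallium fluorescence, 10-s 1-Hz baseline, 110-s post-stimulus read; Read-out: peak-minus-minimum fluorescence over initial fluorescence, negative-control normalized, B-scored.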
KCNK3 inh conf – retest of human KCNK3 channel inhibitors, confirmation, CHO cells, FluxOR thallium flux, triplicate; 2,400 compounds, 99% hits; ratio percent of control, % at 10 µM; FluxOR fluorescence; 0% buffer, 100% carvedilol maximal block; shares compounds with KCNK3 block;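 active = ratio percent of control, averaged over triplicates, above buffer control mean plus 5 SD, cut at about 64% in these data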;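 note: ratio is the fluorescence rise from min to max over baseline after thallium stimulus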
KCNK3 noninduced – thallium flux inhibition in non-induced cells, primary screen, counter-screen for KCNK3 inhibitor project, cell-based, non-induced KCNK3 line, FluxOR thallium, triplicate | 2,400 compounds, 40% hits | shares compounds with KCNK3 block | non-induced KCNK3 parental cells; stronger effect = lower value | thallium flux ratio (lower = more inhibition) at 10 µM;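 active = thallium flux ratio, averaged over three wells, more than 5 SD below the buffer control mean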;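 note: host cells are CHO cells without KCNK3 induction; ratio is peak minus trough fluorescence over baseline then normalized to buffer controls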
* hit, by the source's call; i = inactive; . = not tested or not shown.

SMILES	KCNQ1 inh	hERG rescue	KCNK3 block	KCNK9 inh	Kir21 inh	KCNQ1 pot	KCNK3 inh conf	KCNK3 noninduced
O=C(CNC(=O)c1ccc(Cl)cc1Cl)OCCCn1c(=O)[nH]c2ccccc21	i	-14.1	i	i	-2.02	i	.	.
CCOC(=O)c1c(CSC(=N)N)n(-c2ccccc2)c2cc(Br)c(OC(C)=O)cc12	i	-31.6	-10.4*	i	-4.45*	i	129.3*	0.138*
COCCN(C(=O)Nc1ccccc1OC)c1nc2ccccc2s1	i	-9.4	-11.2*	i	-0.63	i	114.3*	i
CC(C)Nc1nc(Oc2cccc(Cl)c2Cl)cc(C(F)(F)F)n1	i	-16.4	i	i	0.45	i	.	.
COc1ccc(Cl)cc1N(CC(=O)NCCSc1ccccn1)S(=O)(=O)c1ccccc1	i	-7.6	i	i	-0.33	i	.	.
Clc1ccc(CN(Cc2ccccc2)C(c2cccs2)c2nnnn2C2CCCC2)cc1 (stereo not drawn)	i	-9.0	i	i	-0.03	i	.	.
CN(C(=S)Nc1ccc(F)cc1)C(c1ccccc1)c1ccccc1	i	-12.4	-10.8*	i	0.77	i	115.3*	i
C=CCSc1nc(N)c(C(=O)Nc2ccccc2)cc1C#N	i	-7.9	i	i	0.29	i	.	.
CC(=O)Nc1ccc(NC(=O)CS(=O)(=O)c2cn(CC(=O)N3CCC(C)CC3)c3ccccc23)cc1	i	-16.0	i	i	2.47	i	.	.
CSc1ccccc1NC(=O)c1cc(-c2cccnc2)nc2ccc(Br)cc12	i	-8.6	-12.8*	i	-0.1	i	109.3*	0.147*
COC(=O)CSc1nc(Cc2ccccc2)nc2ccccc12	i	-28.6	-8.72*	i	-2.84	i	118.7*	i
O=C(CSc1ccccc1Cl)N1CCC(c2nc3ccccc3s2)CC1	i	-7.6	-9.83*	i	1.16	i	107.3*	i
COc1ccc(NC(=O)C2CCCN(CCCc3ccccc3)C2)cc1OCC(C)C (stereo not drawn)	i	-10.4	-9.78*	i	-0.8	i	98.7*	i
O=C(NCCc1ccc(Cl)cc1)C1CCC(CNc2nc(=S)[nH]c3ccccc23)CC1 (stereo not drawn)	i	-13.4	i	i	-0.98	i	.	.
Nc1ccc(/C=C/C(=O)c2cccs2)cc1	i	-17.4	-9.26*	i	-3.23	i	122.7*	0.093*
COCCN(CCOC)C(=O)COC(=O)c1cc([N+](=O)[O-])ccc1Cl	i	-15.2	i	i	0.48	i	.	.
CC1CCCC(C)N1S(=O)(=O)c1ccc(NC(=O)c2ccccc2C(=O)N2CCOCC2)cc1 (stereo not drawn)	i	-8.6	-11.7*	i	-0.85	i	91.0*	i
O=C(CCl)N1CCN(S(=O)(=O)c2ccc3c(c2)CCC3)CC1	.	.	i	.	.	.	.	.
COc1ccc(NC2=C(C(C)=O)C(c3ccc(OC)cc3)C(C(C)=O)C(C)(O)C2)cc1 (stereo not drawn)	i	-5.8	-9.05*	i	1.22	i	68.3*	i
CC(=O)Nc1ccc(S(=O)(=O)NCCC(=O)Nc2ccc(C)c(F)c2)cc1	i	-3.0	i	i	-0.11	i	.	.
Cc1ccccc1CC(=O)c1ccc(O)c(C)c1O	i	-12.1	-12.7*	i	-0.64	i	115.0*	0.154*
O=C(COc1cccc(Cl)c1Cl)Nc1ccc2c(c1)CCC2	i	-5.3	i	i	-0.47	i	.	.

Bioassay records deposited in PubChem by Johns Hopkins Ion Channel Center.
